Laboratory results published in article PMC3692342 (International Journal of Nanomedicine, 2013).
Marks after values point to notes of the source that are not given here. One block for each compound: values may come before it.

Legend:
WRL-68 cells = assay: MTT cell viability assay on normal human hepatic cells; conditions: 24 hours, TQNLC concentration based on amount of TQ
In short: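 Human normal liver WRL-68 cells were grown in DMEM with 10% FBS, 100 units/mL penicillin and 0.1 mg/mL streptomycin at 37°C under 5% CO2. They were seeded at 1 × 10^5 cells/mL, held 24 h, then exposed to test compound for 24 h. MTT (2 mg/mL) was added for 1 h and A570 read. Viability is % of untreated absorbance; IC50 is the concentration giving 50% growth loss. Cisplatin served as positive control.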

ethanol-induced ulcers = assay: Ethanol-induced gastric ulcer in rats; assay type: in vivo, Sprague Dawley male rats
[1] = Pharmacokinetic study in rabbits; assay type: in vivo, New Zealand White rabbits
[2] = oral pretreatment 20 mg/kg 1 h before ethanol
[3] = oral pretreatment 60 mg/Kg 1 h before ethanol
[4] = New Zealand White, rabbit, plasma, ip, 10 mg/kg
[5] = TQ in rabbits, single extravascular (IP) dose of TQNLC(20) 10 mg/kg, n = 3

Structure (SMILES): N.N.[Cl][Pt][Cl] [cisplatin]
IC50 (concentration causing 50% loss of cell growth) (WRL-68 cells): 5.1 ± 0.28 µg/mL

Structure (SMILES): COc1ccc2[nH]c([S+]([O-])Cc3ncc(C)c(OC)c3C)nc2c1 (stereo not shown) [Omeprazole]
PAS-positive mucus versus ulcer control group (in words) (ethanol-induced ulcers; oral 20 mg/kg, PAS staining): more PAS-positive mucus
Histopathology of stomach versus ulcer control group (in words) (ethanol-induced ulcers; oral 20 mg/kg, hematoxylin and eosin): improved
I% (inhibition percentage of ulcer area) (ethanol-induced ulcers; [2]): 80.8%
UA (ulcer area) (ethanol-induced ulcers; [2]): 183 ± 5.8^b mm^2
pH (gastric juice) (ethanol-induced ulcers; oral pretreatment 20 mg/kg 1 h before ethanol 5 mL/kg): 6.43 ± 0.2^b

AUC(0-inf) [1, 4]: 26822 ± 9.4 ng·h/mL
Cmax [1, 4]: 4810 ± 55.5 ng/mL
Tmax [1, 4]: 3.96 ± 0.19 h
half-life [1, 4]: 4.493 ± 0.015 h
CL (clearance) [1, 5]: 11.8 ± 0.517 mL/min/kg
Vd (volume of distribution) [1, 5]: 4.32 ± 0.34 L/kg
Structure (SMILES): CC1=CC(=O)C(C(C)C)=CC1=O [Thymoquinone, thymoquinone]
I% (inhibition percentage of ulcer area) (ethanol-induced ulcers; [3]): 89.1%
Mucus (weight of gastric mucosa) (ethanol-induced ulcers; [3]): 3.24 ± 0.4^d
UA (ulcer area) (ethanol-induced ulcers; [3]): 112.4 ± 3.2^e mm^2
pH (gastric juice) (ethanol-induced ulcers; [3]): 6.5 ± 0.3^c
